Shown are actives, neighbours in structure and some others; about 2% of the full set was active somewhere.
Scp1 inh: blocks human Scp-1 phosphatase activity. Q9GZU7. Recombinant Scp1, phosphopeptide, malachite green phosphate absorbance. inhibition, % at 20 µM. hit rate 0.88% among 340,000. AID 493091;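 active = inhibition above about 50% at 20 µM, limit read from the data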
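System: SCP-1 catalytic domain; Reagent: Phospho 17-mer peptide substrate; Doses: one concentration, 20 µM, with 1.0% DMSO; Incubation: 45 min room-temperature reaction, 5 min colour, 30 min stabiliser; Signal: Phosphate-binding colour reagent, absorbance read at 630 nm.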
Rpn11 block: blocks the human proteasome subunit Rpn11; hit rate 0.59% among 360,000; human 26S proteasome, Ub4-pepOG fluorescence polarization; 20S core pre-blocked with epoxomicin; AID 588493; inhibition, % at 20 µM;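 active = inhibition at 20 µM, scaled to each plate's controls, above about 33%, limit read from the data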
DNMT1 inh: inhibitors of human DNMT1; inhibition (reported as % activation of signal), % at 10 µM; AID 588458; P26358; DNMT1 molecular beacon, Hinp1I cleavage, fluorescence; hit rate 0.83% among 360,000; in the data active = inhibition above about 50%
Target sequence (P26358 504-1616 limits assumed): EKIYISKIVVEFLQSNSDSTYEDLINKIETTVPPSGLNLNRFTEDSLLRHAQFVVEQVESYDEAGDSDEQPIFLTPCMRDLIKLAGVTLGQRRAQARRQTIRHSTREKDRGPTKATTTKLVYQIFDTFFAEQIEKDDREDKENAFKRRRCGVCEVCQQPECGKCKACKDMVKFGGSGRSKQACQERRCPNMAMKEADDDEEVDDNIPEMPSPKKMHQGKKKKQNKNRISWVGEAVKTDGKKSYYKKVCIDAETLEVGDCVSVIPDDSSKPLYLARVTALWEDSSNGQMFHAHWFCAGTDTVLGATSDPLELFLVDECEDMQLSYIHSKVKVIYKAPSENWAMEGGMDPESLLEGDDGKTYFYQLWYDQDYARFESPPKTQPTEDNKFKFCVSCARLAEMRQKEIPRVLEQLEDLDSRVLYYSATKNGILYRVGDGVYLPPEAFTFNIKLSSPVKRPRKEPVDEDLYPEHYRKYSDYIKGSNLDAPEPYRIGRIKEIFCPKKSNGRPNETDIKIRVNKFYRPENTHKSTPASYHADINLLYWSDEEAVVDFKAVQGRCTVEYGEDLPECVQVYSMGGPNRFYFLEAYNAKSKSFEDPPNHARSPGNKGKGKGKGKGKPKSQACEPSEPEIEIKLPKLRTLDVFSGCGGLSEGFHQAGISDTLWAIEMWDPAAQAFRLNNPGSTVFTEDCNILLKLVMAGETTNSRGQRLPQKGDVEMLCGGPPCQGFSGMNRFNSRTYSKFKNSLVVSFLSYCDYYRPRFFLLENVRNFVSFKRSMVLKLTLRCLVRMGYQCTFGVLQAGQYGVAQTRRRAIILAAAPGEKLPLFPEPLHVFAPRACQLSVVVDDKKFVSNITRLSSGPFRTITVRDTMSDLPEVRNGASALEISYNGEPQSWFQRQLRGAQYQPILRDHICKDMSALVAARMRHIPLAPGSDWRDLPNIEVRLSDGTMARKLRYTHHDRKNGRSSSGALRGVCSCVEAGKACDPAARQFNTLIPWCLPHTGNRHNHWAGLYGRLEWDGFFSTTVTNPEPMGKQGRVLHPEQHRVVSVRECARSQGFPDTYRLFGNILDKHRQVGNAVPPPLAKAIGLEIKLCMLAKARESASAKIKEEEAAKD
LMPTP inh: blocks human LMPTP phosphatase; P24666; recombinant LMPTP-A, OMFP fluorogenic substrate, fluorescence intensity; inhibition, % at 20 µM; hit rate 0.22% among 360,000;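 active = compounds that cut the enzyme signal by at least half of the control window in the single-dose screen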
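Assay system: LMPTP-A enzyme. Input: 0.625 nM LMPTP-A final. Probe or stimulus: 400 µM OMFP. Compound dosing: single 20 µM dose. Schedule: 50 min dark incubation at room temperature. Detection: fluorescence intensity of OMFP turnover product. Read-out: percent inhibition versus substrate-only and uninhibited controls. Benchmarks: no-enzyme low control, uninhibited high control.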
STEP block: inhibitors of human striatal-enriched phosphatase STEP | P54829 | recombinant STEP, OMFP fluorogenic substrate, fluorescence | inhibition, % at 20 µM | hit rate 0.25% among 360,000;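 active = inhibition at 20 µM, scaled per plate between control wells, above about 37%, limit read from the data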
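System: STEP phosphatase, cell-free reaction; Buffer or medium: Bis-Tris pH 6.0 buffer with DTT, detergent; Incubation: 20 min at room temperature, dark; Measured by: fluorescence, 480/540 nm.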
Rpn11 inh conf: confirmation of human proteasome Rpn11 inhibitors. shares compounds with Rpn11 block. purified human 26S proteasome, Ub4-pepOG fluorescence polarization; proteasome pretreated with epoxomicin. inhibition, % at 20 µM. hit rate 29% among 1,900. AID 602318
MMP-2 counter: counter-screen for RPN11 inhibitors: inhibition of human MMP-2. shares compounds with Rpn11 block. recombinant MMP-2, FRET peptide cleavage fluorescence. inhibition, % at 20 µM. hit rate 4% among 1,900;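 also: human MMP-2 activated beforehand with APMA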
Thrombin FP: counter-screen for RPN11 inhibitors: inhibition of bovine thrombin. shares compounds with Rpn11 block. bovine thrombin cleavage of Ub4-pepOG, fluorescence polarization. inhibition, % at 20 µM. hit rate 13% among 1,900. AID 602333;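 active = mean inhibition at least 40% at 20 µM, or signal 3 deviations below plate average, so some actives read negative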
STEP inh conf: STEP (human) phosphatase inhibition, single concentration confirmation; shares compounds with STEP block; recombinant STEP, OMFP fluorogenic substrate, fluorescence; inhibition, % at 20 µM; hit rate 32% among 520; AID 623866; call rule not given here
A number is an active result; . = inactive; / = not tested or not shown; + = active, no number. Rule as the data show it, unless noted: active = inhibition above about 40%; inactive = the rest.

SMILES	Scp1 inh	Rpn11 block	DNMT1 inh	LMPTP inh	STEP block	Rpn11 inh conf	MMP-2 counter	Thrombin FP	others
O=c1[nH]c(=O)n(-c2cccc3ccccc23)c(O)c1/C=N/N1CCCCC1c1cccnc1 (stereo not given)	.	44	.	.	.	90	.	67
O=c1[nH]c(=O)n(C2CCCCC2)c(O)c1/C=N/N1CCCCC1c1cccnc1 (stereo not given)	.	.	.	.	.	/	/	/
O=c1[nH]c(=S)n(C2CCCCC2)c(O)c1/C=N/N1CCOCC1	.	.	.	.	.	/	/	/
O=c1[nH]c(O)c(N=Nc2ccc3c(c2)OCCO3)c(=O)[nH]1	.	55	.	.	.	.	.	.
Cc1c(C=O)c2ccccc2n1Cc1ccccc1	.	.	.	.	.	/	/	/
O=c1[nH]c(O)c(N=Nc2ccc(S(=O)(=O)N3CCOCC3)cc2)c(=O)[nH]1	.	.	.	.	.	/	/	/
O=C(CCc1ccccc1)N1Cc2cc(-c3ccccc3)ccc2-n2nncc2C1	/	.	.	.	.	/	/	/
CN1C(=O)/C(=C\c2ccc(Br)s2)C(=O)NC1=S	.	55	.	.	.	.	.	.
O=c1[nH]c(=S)[nH]c(O)c1N=Nc1ccc2c(c1)OCO2	.	46	.	.	.	.	.	.
O=c1[nH]c(=S)[nH]c(O)c1N=Nc1ccc2c(c1)OCCO2	.	77	.	.	.	.	.	45
Cn1c(O)c(/C=C/C=Nc2ccccc2)c(=O)n(C)c1=S	.	118	.	.	.	113	.	+
Cc1cccc(N2C(=O)/C(=C/c3ccc(N4CCN(C)CC4)o3)C(=O)NC2=S)c1C	.	/	.	.	.	/	/	/
COc1ccc(/C=N/N=C(/N)N[N+](=O)[O-])c(OC)c1	.	.	.	.	.	/	/	/
COc1ccc(N2C(=O)/C(=C/c3ccc(C)o3)C(=O)NC2=S)c(OC)c1	.	51	.	.	.	.	.	40
CC(C)(C)n1nnnc1C(C1CC1)N1CCC2(CC1)C(=O)NCN2c1ccccc1 (stereo not given)	/	.	.	.	.	/	/	/
CN1C(=O)NC(=O)/C(=C/c2ccc([N+](=O)[O-])s2)C1=O	.	.	.	.	.	/	/	/
COc1ccc(N2C(=O)/C(=C/c3ccc(OC)c(OC)c3)C(=O)NC2=S)cc1	.	53	.	.	.	.	.	.
NN=C1C(Cl)=C(Cl)C(Cl)=C1Cl	/	.	108	84	72	/	/	/	STEP inh conf=67
CC1(C)CC(n2[nH]c(=O)c3c2NC(=O)CSC3c2ccc(F)cc2)CCO1 (stereo not given)	.	.	.	.	.	/	/	/
O=C1NC(=O)N(Cc2ccccc2)C(=O)/C1=C\c1ccco1	.	.	.	.	.	/	/	/
O=c1[nH]c(CN2CC=C(c3ccccc3)CC2)nc2scc(-c3ccccc3)c12	.	50	.	.	.	58	.	.
O=c1[nH]c(CN2CC=C(c3ccccc3)CC2)nc2cc(C(F)(F)F)ccc12	.	47	.	.	.	.	.	.
O=C(c1ccccc1)C1NC1c1ccccc1 (stereo not given)	.	.	.	.	.	/	/	/
CC1(C)OC(c2ccccc2)=C/C(=C/C=C2C(=O)NC(=S)NC2=O)O1	.	/	/	/	/	/	/	/
